From ChEMBL document CHEMBL5724801, “EUbOPEN Chemogenomics Library - Multiplex” (2024)
Where “and” joins values, the source holds several entries; their conditions need not be identical. Identical values can stand only once.

Tested on: Fibroblast
Assay: Multiplex assay against human fibroblast
Type: toxicity, cell-based
Method in brief: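 Live cells were stained at seeding with Hoechst33342, BioTracker Green Microtubule Cytoskeleton Dye, MitoTracker Red and Annexin V Alexa Fluor 680. Following compound addition, they were imaged on a CQ1 microscope at 37°C and 5% CO2 and gated by CellPathfinder machine learning into Hoechst high-intensity objects or normal cells, with normal cells split into healthy, pyknosed or fragmented nuclei and pyknosed cells into mitotic or apoptotic. Tubulin, mitochondrial-mass and membrane-permeability phenotypes are per cents of healthy-nucleus cells.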

[1] = 12 h, 1 µM, compound concentration 1 uM
[2] = 12 h, 10 µM, compound concentration 10 uM
[3] = 24 h, 1 µM, compound concentration 1 uM
[4] = 24 h, 10 µM, compound concentration 10 uM
[5] = 48 h, 1 µM, compound concentration 1 uM
[6] = 48 h, 10 µM, compound concentration 10 uM

O=C(NCCO)c1cccc(-c2cc(Nc3ccc(OC(F)(F)F)cc3)ncn2)c1
Population Apoptotic (%) [1]: 46% and 38%
Population Fragmented Nuclei (%) [1]: 16% and 29%
Population Healthy Nuclei (%) [1]: 60% and 46%
Population Hoechst High Intensity Objects (%) [1]: 3% and 4%
Population Membrane Permeable-Phenotype (%) [1]: 1% and 10%
Population Mitochondria Different-Phenotype (%) [1]: 6% and 8%
Population Mitotic Cells (%) [1]: 53% and 61%
Population Normal (%) [1]: 96% and 95%
Population Pyknosed Nuclei (%) [1]: 24% and 23%
Population Tubulin-Different-Phenotype (%) [1]: 33% and 46%
Total Cell Count [1]: 130 and 149
Population Apoptotic (%) [2]: 37% and 40%
Population Fragmented Nuclei (%) [2]: 17% and 22%
Population Healthy Nuclei (%) [2]: 59% and 36%
Population Hoechst High Intensity Objects (%) [2]: 5% and 10%
Population Membrane Permeable-Phenotype (%) [2]: 0% and 11%
Population Mitochondria Different-Phenotype (%) [2]: 13% and 11%
Population Mitotic Cells (%) [2]: 62% and 59%
Population Normal (%) [2]: 94% and 89%
Population Pyknosed Nuclei (%) [2]: 22% and 40%
Population Tubulin-Different-Phenotype (%) [2]: 54% and 79%
Total Cell Count [2]: 185 and 192
Population Apoptotic (%) [3]: 56% and 52%
Population Fragmented Nuclei (%) [3]: 16% and 24%
Population Healthy Nuclei (%) [3]: 60% and 50%
Population Hoechst High Intensity Objects (%) [3]: 1% and 2%
Population Membrane Permeable-Phenotype (%) [3]: 2% and 5%
Population Mitochondria Different-Phenotype (%) [3]: 4% and 5%
Population Mitotic Cells (%) [3]: 43% and 47%
Population Normal (%) [3]: 98% and 97%
Population Pyknosed Nuclei (%) [3]: 22% and 25%
Population Tubulin-Different-Phenotype (%) [3]: 33% and 42%
Total Cell Count [3]: 135 and 139
Population Apoptotic (%) [4]: 50% and 41%
Population Fragmented Nuclei (%) [4]: 14% and 30%
Population Healthy Nuclei (%) [4]: 61% and 36%
Population Hoechst High Intensity Objects (%) [4]: 11% and 7%
Population Membrane Permeable-Phenotype (%) [4]: 1% and 10%
Population Mitochondria Different-Phenotype (%) [4]: 21% and 25%
Population Mitotic Cells (%) [4]: 50% and 58%
Population Normal (%) [4]: 88% and 92%
Population Pyknosed Nuclei (%) [4]: 24% and 32%
Population Tubulin-Different-Phenotype (%) [4]: 53% and 84%
Total Cell Count [4]: 175 and 187
Population Apoptotic (%) [5]: 82% and 45%
Population Fragmented Nuclei (%) [5]: 21% and 31%
Population Healthy Nuclei (%) [5]: 65% and 53%
Population Hoechst High Intensity Objects (%) [5]: 1%
Population Membrane Permeable-Phenotype (%) [5]: 3% and 6%
Population Mitochondria Different-Phenotype (%) [5]: 1% and 4%
Population Normal (%) [5]: 98%
Population Pyknosed Nuclei (%) [5]: 13% and 14%
Population Tubulin-Different-Phenotype (%) [5]: 28% and 38%
Total Cell Count [5]: 130 and 156
Population Apoptotic (%) [6]: 70% and 76%
Population Fragmented Nuclei (%) [6]: 35% and 40%
Population Healthy Nuclei (%) [6]: 51% and 47%
Population Hoechst High Intensity Objects (%) [6]: 13% and 6%
Population Membrane Permeable-Phenotype (%) [6]: 0% and 13%
Population Mitochondria Different-Phenotype (%) [6]: 26% and 19%
Population Mitotic Cells (%) [6]: 30% and 23%
Population Normal (%) [6]: 86% and 93%
Population Pyknosed Nuclei (%) [6]: 13% and 11%
Population Tubulin-Different-Phenotype (%) [6]: 64% and 86%
Total Cell Count [6]: 170 and 198

CCCOc1ccc2[nH]cc(C3=CCNCC3)c2n1.Cl
Population Apoptotic (%) [1]: 42% and 48%
Population Fragmented Nuclei (%) [1]: 13% and 25%
Population Healthy Nuclei (%) [1]: 71% and 52%
Population Hoechst High Intensity Objects (%) [1]: 2% and 0%
Population Membrane Permeable-Phenotype (%) [1]: 0% and 8%
Population Mitochondria Different-Phenotype (%) [1]: 6% and 2%
Population Mitotic Cells (%) [1]: 57% and 51%
Population Normal (%) [1]: 97% and 99%
Population Pyknosed Nuclei (%) [1]: 15% and 21%
Population Tubulin-Different-Phenotype (%) [1]: 27% and 47%
Total Cell Count [1]: 143 and 137
Population Apoptotic (%) [2]: 70% and 40%
Population Fragmented Nuclei (%) [2]: 16% and 31%
Population Healthy Nuclei (%) [2]: 70% and 48%
Population Hoechst High Intensity Objects (%) [2]: 4% and 2%
Population Membrane Permeable-Phenotype (%) [2]: 0% and 1%
Population Mitochondria Different-Phenotype (%) [2]: 12% and 10%
Population Mitotic Cells (%) [2]: 29% and 60%
Population Normal (%) [2]: 95% and 97%
Population Pyknosed Nuclei (%) [2]: 13% and 20%
Population Tubulin-Different-Phenotype (%) [2]: 41% and 59%
Total Cell Count [2]: 133 and 125
Population Apoptotic (%) [3]: 57% and 38%
Population Fragmented Nuclei (%) [3]: 14% and 28%
Population Healthy Nuclei (%) [3]: 76% and 52%
Population Hoechst High Intensity Objects (%) [3]: 2% and 0%
Population Membrane Permeable-Phenotype (%) [3]: 0% and 5%
Population Mitochondria Different-Phenotype (%) [3]: 6% and 5%
Population Mitotic Cells (%) [3]: 42% and 61%
Population Normal (%) [3]: 97% and 100%
Population Pyknosed Nuclei (%) [3]: 9% and 18%
Population Tubulin-Different-Phenotype (%) [3]: 20% and 40%
Total Cell Count [3]: 155 and 140
Population Apoptotic (%) [4]: 61% and 50%
Population Fragmented Nuclei (%) [4]: 23% and 20%
Population Healthy Nuclei (%) [4]: 64% and 68%
Population Hoechst High Intensity Objects (%) [4]: 1% and 2%
Population Membrane Permeable-Phenotype (%) [4]: 0% and 4%
Population Mitochondria Different-Phenotype (%) [4]: 12% and 8%
Population Mitotic Cells (%) [4]: 38% and 50%
Population Normal (%) [4]: 98% and 97%
Population Pyknosed Nuclei (%) [4]: 11%
Population Tubulin-Different-Phenotype (%) [4]: 36% and 61%
Total Cell Count [4]: 159 and 107
Population Apoptotic (%) [5]: 69% and 64%
Population Fragmented Nuclei (%) [5]: 17% and 36%
Population Healthy Nuclei (%) [5]: 74% and 53%
Population Hoechst High Intensity Objects (%) [5]: 2% and 4%
Population Membrane Permeable-Phenotype (%) [5]: 0% and 5%
Population Mitochondria Different-Phenotype (%) [5]: 5% and 2%
Population Mitotic Cells (%) [5]: 30% and 35%
Population Normal (%) [5]: 97% and 95%
Population Pyknosed Nuclei (%) [5]: 8% and 9%
Population Tubulin-Different-Phenotype (%) [5]: 23% and 40%
Total Cell Count [5]: 162 and 147
Population Apoptotic (%) [6]: 73% and 60%
Population Fragmented Nuclei (%) [6]: 21% and 32%
Population Healthy Nuclei (%) [6]: 65% and 62%
Population Hoechst High Intensity Objects (%) [6]: 2% and 5%
Population Membrane Permeable-Phenotype (%) [6]: 0% and 4%
Population Mitochondria Different-Phenotype (%) [6]: 9% and 13%
Population Mitotic Cells (%) [6]: 26% and 40%
Population Normal (%) [6]: 97% and 94%
Population Pyknosed Nuclei (%) [6]: 13% and 4%
Population Tubulin-Different-Phenotype (%) [6]: 45% and 44%
Total Cell Count [6]: 150 and 116
